From ChEMBL document CHEMBL1641600, “Novel bifunctional alkylating agents, 5,10-dihydropyrrolo[1,2-b]isoquinoline derivatives, synthesis and biological activity” (Bioorg Med Chem, 2011) come the findings set out here.

In test [1] the test system is CCRF-CEM. The experiment in a line: Cytotoxicity against vinblastine-resistant human CCRF-CEM cells after 72 hrs by XTT assay. The format is functional, cell-based. Summed up:
(§1)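 Leukemic CCRF-CEM and its Taxol- and vinblastine-resistant sublines exposed 72 h to six or seven drug concentrations. XTT with phenazine methosulfate added for 6 h at 37 °C; absorbance read at 450 and 630 nm. IC50 obtained from dose-effect data by the median-effect principle.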

For test [2], the system named is PC-3. The experiment in a line: Cytotoxicity against human PC3 cells after 72 hrs by Alamar blue assay. It counts as functional, cell-based. The settings on record: PC-3, 72 h. In short, it runs like this:
(§2)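 H1299, PC3, OECM1 and U87 cells exposed 72 h to six or seven drug concentrations. Alamar blue added for 6 h at 37 °C; absorbance read at 570 and 600 nm. IC50 obtained from dose-effect data by the median-effect principle.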
In general terms: The colour change of resazurin is a common sign of viable cells or microbes.

Test [3] has as its system CCRF-CEM. Nature of the test: Cytotoxicity against Taxol-resistant human CCRF-CEM cells after 72 hrs by XTT assay. The format is functional, cell-based. In short, it runs like this:
as §1
On the technique in general: Tetrazolium assays rely on reduction of a dye to a coloured formazan, in cell work by metabolically active cells.

Test [4] can be described thus: Cytotoxicity against human OECM1 cells after 72 hrs by Alamar blue assay. The format is functional, cell-based. The settings on record: OECM1, 72 h. Summed up: as §2
For test [5], the system named is CCRF-CEM. Nature of the test: Ratio of IC50 for Taxol-resistant human CCRF-CEM cells to IC50 for human CCRF-CEM cells.
The test system of test [6] is HCT-116. Nature of the test: Cytotoxicity against human HCT116 cells after 72 hrs by SRB assay. It counts as functional, cell-based. The following applies: HCT-116, 72 h. Summed up:
(§3)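 MX-1 breast and HCT-116 colon carcinoma cells exposed 72 h to six or seven drug concentrations. Growth measured by SRB assay with microplate absorbance. IC50 obtained from dose-effect data by the median-effect principle.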

For test [7], the system named is CCRF-CEM. The experiment in a line: Cytotoxicity against human CCRF-CEM cells after 72 hrs by XTT assay. It counts as functional, cell-based. Summed up:
as §1

A short description of test [8]: Cytotoxicity against human U87 cells after 72 hrs by Alamar blue assay. The format is functional, cell-based, U-87MG ATCC. The following applies: U-87 MG. Summed up: as §2
A short description of test [9]: Cytotoxicity against human H1299 cells after 72 hrs by Alamar blue assay. It counts as functional, cell-based. The settings on record: NCI-H1299, 72 h. In short, it runs like this:
as §2

Test [10] concerns MX1. The experiment in a line: Cytotoxicity against human MX1 cells after 72 hrs by SRB assay. The format is functional, cell-based. The following applies: MX1, 72 h. In short, it runs like this:
as §3

Test [11] concerns NCI-H1299. Nature of the test: Cell cycle arrest in human H1299 cells assessed as accumulation at G2/M phase at 1.25 uM after 24 hrs by propidium iodide staining-based flow cytometry. The settings on record: NCI-H1299, 24 h. On the technique in general: A flow cytometer gives signals particle by particle.
The subject of test [12] is NCI-H1299. Nature of the test: Cell cycle arrest in human H1299 cells assessed as accumulation at G2/M phase at 2.5 uM after 24 hrs by propidium iodide staining-based flow cytometry. The following applies: NCI-H1299, 24 h.
Test [13] relates to SK-OV-3. The experiment in a line: Antitumor activity against human SKOV3 cells implanted in mouse assessed as significant suppression in tumor size at 20 mg/kg, iv QD for 4 times measured on day 22.
The test system of test [14] is NCI-H1299. Nature of the test: Cell cycle arrest in human H1299 cells assessed as accumulation at subG1 phase at 5 uM after 24 hrs by propidium iodide staining-based flow cytometry. The settings on record: NCI-H1299, 24 h.
The test system of test [15] is NCI-H1299. The experiment in a line: Cell cycle arrest in human H1299 cells assessed as accumulation at S phase at 2.5 uM after 24 hrs by propidium iodide staining-based flow cytometry. The following applies: NCI-H1299, 24 h.
Test [16] has as its system NCI-H1299. Nature of the test: Cell cycle arrest in human H1299 cells assessed as accumulation at G1 phase at 5 uM after 24 hrs by propidium iodide staining-based flow cytometry. The following applies: NCI-H1299, 24 h.
For test [17], the system named is Nucleic Acid. Nature of the test: Induction of Escherichia coli pEGFP-N1 DNA cross-linking at 1 to 20 uM after 2 hrs by alkaline agarose gel shift assay. The format is nucleic-acid assay. Summed up:
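pEGFP-N1 plasmid DNA (1.5 µg) incubated with compound (1–20 µM) in binding buffer (3 mM NaCl/1 mM sodium phosphate pH 7.4, 1 mM EDTA) for 2 h at 37 °C. Plasmid then linearized with BamHI, ethanol-precipitated, and resolved on alkaline agarose gel into single-stranded and cross-linked bands. Melphalan (1, 5, 10 µM) as positive control.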

Test [18] concerns NCI-H1299. The experiment in a line: Cell cycle arrest in human H1299 cells assessed as accumulation at S phase at 5 uM after 24 hrs by propidium iodide staining-based flow cytometry. The settings on record: NCI-H1299, 24 h.
Test [19] deals with NCI-H1299. Nature of the test: Cell cycle arrest in human H1299 cells assessed as accumulation at G1 phase at 1.25 uM after 24 hrs by propidium iodide staining-based flow cytometry. The following applies: NCI-H1299, 24 h.
Test [20] has as its system NCI-H1299. The experiment in a line: Cell cycle arrest in human H1299 cells assessed as accumulation at G1 phase at 2.5 uM after 24 hrs by propidium iodide staining-based flow cytometry. The settings on record: NCI-H1299, 24 h.
The test system of test [21] is NCI-H1299. The experiment in a line: Cell cycle arrest in human H1299 cells assessed as accumulation at subG1 phase at 1.25 uM after 24 hrs by propidium iodide staining-based flow cytometry. The following applies: NCI-H1299, 24 h.
Test [22] deals with NCI-H1299. The experiment in a line: Cell cycle arrest in human H1299 cells assessed as accumulation at S phase at 1.25 uM after 24 hrs by propidium iodide staining-based flow cytometry. The settings on record: NCI-H1299, 24 h.
The test system of test [23] is NCI-H1299. Nature of the test: Cell cycle arrest in human H1299 cells assessed as accumulation at G2/M phase at 5 uM after 24 hrs by propidium iodide staining-based flow cytometry. The following applies: NCI-H1299, 24 h.
In test [24] the test system is MX1. The experiment in a line: Antitumor activity against human MX1 cells implanted in mouse assessed as complete suppression in tumor size at 30 mg/kg, iv Q2D for 2 times measured on day 8 and 10. The format is functional, organism-based. Set-up: dose 30 mg/kg. In short, it runs like this:
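Athymic nu/nu nude mice (outbred Swiss background, male, ≥8 weeks, about 22 g) bearing human tumor xenografts; MX-1 dosed iv Q2D×2 (day 8 and 10), SK-OV-3 dosed iv QD×4 from day 22. Tail-vein injection in DMSO/Tween 80/saline vehicle at the maximal tolerable dose. Tumor volume measured by caliper (length×width×height or width); body weight followed; n = 4.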

Test [25] has as its system NCI-H1299. Nature of the test: Cell cycle arrest in human H1299 cells assessed as accumulation at subG1 phase at 2.5 uM after 24 hrs by propidium iodide staining-based flow cytometry. The settings on record: NCI-H1299, 24 h.

Active and inactive are the calls of the source. The calls are words filed in the database; no cut-off is given here.

As a reminder, the IC50 is the concentration that inhibits the measured activity by half. A lower IC50 goes with higher potency. `Cc1c(COC(=O)NC(C)C)c(COC(=O)NC(C)C)c2n1Cc1ccccc1C2`: the 50% inhibitory concentration (IC50) amounted to 140 nM in test [1]; 16.9 µM in [2]; 230 nM in [3]; 11.8 µM in test [4]; 1380 nM in test [6]; 270 nM in test [7]. Besides, the figures for the half-maximal inhibitory concentration (IC50) in [8], in test [9] and in test [10] were 26.6 µM, 9.77 µM and 1280 nM, respectively. The “Ratio IC50” value in [5] is listed as 0.84.
On to `OCc1c(CO)c(-c2ccc(F)cc2)n2c1Cc1ccccc1C2`, for which the IC50 in test [1] was found to be 490 nM; in test [2] it was 5.93 µM; in test [3] it was 880 nM; in test [4], 6.99 µM; in test [6] it was 2460 nM; in [7], 510 nM. The figures for the IC50 in test [8], in test [9] and in test [10] were 23.2 µM, 8.76 µM and 4010 nM, respectively. In [5], the “Ratio IC50” value is 1.72.
Consider `OCc1c(CO)c(-c2ccc(Cl)cc2)n2c1Cc1ccccc1C2`, for which the IC50 in [1] was found to be 720 nM; in [2], 9.85 µM; in test [3], 770 nM; in test [4], 12.1 µM; in test [6], 3060 nM; in [7], 600 nM. The values for the concentration for half-maximal inhibition (IC50) in test [8], in test [9] and in test [10] were 26.7 µM, 24.7 µM and 3280 nM, respectively. Further, the “Ratio IC50” value in test [5] amounted to 1.28.
Take `COc1ccc(-c2c(COC(=O)NC(C)C)c(COC(=O)NC(C)C)c3n2Cc2ccccc2C3)cc1`: the IC50 in [1] came to 160 nM; in test [2] it was 6.79 µM; in [3], 190 nM; in [4], 8.83 µM; in test [6], 970 nM; in [7], 340 nM. Besides, the IC50 in [8] worked out at 21 µM; in test [9], 13.2 µM; in test [10], 980 nM. Moreover, the “Ratio IC50” value in test [5] stood at 0.56.
`CCNC(=O)OCc1c(COC(=O)NCC)c(-c2ccc(Cl)cc2)n2c1Cc1ccccc1C2`: the IC50 in [1] came to 570 nM; in test [2], 11 µM; in [3], 350 nM; in [4] it was 25.3 µM; in test [6], 620 nM; in test [7], 590 nM. The IC50 in test [8] was determined as 33.6 µM; in test [9], 37.2 µM; in [10], 1690 nM. Besides, the “Ratio IC50” value in [5] amounted to 0.59.
As to `CC(C)NC(=O)OCc1c(COC(=O)NC(C)C)c(-c2ccc(F)cc2)n2c1Cc1ccccc1C2`, the concentration for half-maximal inhibition (IC50) in [1] worked out at 230 nM; in test [2] it was 12.3 µM; in test [3] it was 230 nM; in test [4], 11.1 µM; in test [6] it was 630 nM; in test [7] it was 760 nM. The IC50 in test [8] is 36.9 µM; in [9], 8.13 µM; in test [10] it was 1170 nM. The “Ratio IC50” value in test [5] was found to be 0.3.
Consider `CCNC(=O)OCc1c(COC(=O)NCC)c2n(c1C)Cc1ccccc1C2`, for which the IC50 is 120 nM in test [1]; 15.5 µM in test [2]; 110 nM in test [3]; 11.3 µM in test [4]; 900 nM in [6]; 240 nM in test [7]. In addition, the IC50 in test [8] came out at 13.9 µM; in [9] it was 19.4 µM; in [10] it was 2270 nM. In addition, in test [5], the “Ratio IC50” value was 0.48.
Turning to `CCNC(=O)OCc1c(COC(=O)NCC)c(-c2ccc(F)cc2)n2c1Cc1ccccc1C2`, the 50% inhibitory concentration (IC50) in [1] amounted to 570 nM; in test [2] it was 9.59 µM; in [3], 430 nM; in test [4], 12.5 µM; in test [6] it was 790 nM; in test [7] it was 310 nM. Moreover, the IC50 in test [8] came to 28.4 µM; in [9], 3.94 µM; in [10], 1510 nM. Further, in test [5], the “Ratio IC50” value worked out at 1.39.
Turning to `COc1ccc(-c2c(CO)c(CO)c3n2Cc2ccccc2C3)cc1`, the concentration for half-maximal inhibition (IC50) in [1] was 110 nM; in test [2] it was 10.9 µM; in test [3], 250 nM; in test [4] it was 6.12 µM; in test [6], 1130 nM; in test [7], 230 nM. The IC50 in test [8] was 10.6 µM; in test [9], 13.9 µM; in [10], 1990 nM. For the same molecule, the “Ratio IC50” value in test [5] is 1.02.
In the case of `Cc1c(CO)c(CO)c2n1Cc1ccccc1C2`, the half-maximal inhibitory concentration (IC50) is 90 nM in test [1]; 6.07 µM in test [2]; 100 nM in test [3]; 6.1 µM in test [4]; 290 nM in test [6]; 80 nM in test [7]. Further, the concentration for half-maximal inhibition (IC50) in [8] is 27.9 µM; in [9], 2.48 µM; in [10], 660 nM. Further, the cell population % at 1.25 µM turned out to be 40.1% in [11], 5.6% in [19], 21.6% in [21] and 32.7% in [22]. In addition, the cell population % at 2.5 µM came out at 47.3% in test [12], 18.3% in test [15], 7.7% in test [20] and 26.6% in test [25]. Moreover, the outcome in [13], in test [17] and in test [24] was Active. Further, the cell population % at 5 µM in test [14] is 26.5%; in test [16], 0.5%; in [18] it was 24.7%; in test [23], 48.4%. Further, the “Ratio IC50” value in test [5] is on record as 1.22.
